Test results published in ChEMBL document CHEMBL1152933, “Synthesis and evaluation of novel 7-azaindazolyl-indolyl-maleimide derivatives as antitumor agents and protein kinase C inhibitors” (Bioorg Med Chem, 2009).
Activity calls are given as the source filed them. No cut-off for these calls is given here.

Tests used:
[1] = test system: SMMC-7721; test: Antiproliferative activity against human SMMC7721 cells after 48 hrs by MTT assay; type: functional, cell-based; details: SMMC-7721, 48 h
In short: (§1)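 MTT assay after 48 h incubation with compound. MTT (5.0 mg/mL stock in RPMI-1640) was added and incubated a further 4 h at 37 °C. Formazan was dissolved in DMSO and absorbance read at 570 nm. IC50 is the concentration giving 50% decrease in cell growth, computed from dose-effect analysis. Triplicate wells, three independent experiments, values are means.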

[2] = Antiproliferative activity against human ECA109 cells after 48 hrs by MTT assay; type: functional, cell-based; details: ECa-109, 48 h; in short: as §1
[3] = Inhibition of PKC by […] assay
In short: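 Recombinant PKC was incubated with reaction mixture containing a fluorescent PepTag PKC-specific peptide substrate at 30 °C for 30 min, then stopped by boiling. Phosphorylated (−1) and nonphosphorylated (+1) peptide were separated on 0.8% agarose in 50 mM Tris-HCl pH 8.0 at 100 V for 15 min and visualized under UV. IC50 values are means of three experiments.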

[4] = test system: A549; test: Antiproliferative activity against human A549 cells after 48 hrs by MTT assay; type: functional, cell-based; details: A549, 48 h; in short: as §1
[5] = test system: K562; test: Antiproliferative activity against human K562 cells after 48 hrs by MTT assay; type: functional, cell-based; details: K562, 48 h; in short: as §1
[6] = test system: KB; test: Antiproliferative activity against human KB cells after 48 hrs by MTT assay; type: functional, cell-based; in short: as §1
[7] = test system: KB; test: Induction of apoptosis in human KB cells assessed as decrease in procaspase-3 expression at 20 uM after 48 hrs by Western blotting; type: functional, cell-based
In short: (§2)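 KB cells were treated 48 h with 10 or 20 µM, then lysed in NaCl/Tris pH 8.0/EGTA/EDTA/NaF/β-glycerophosphate/Triton/NP-40/PMSF buffer. Protein was quantified by BCA. Equal protein was run on 10–12% Tris-glycine gels and blotted. Blots were probed for JNK, Bax, Bcl-2, procaspase-9, procaspase-3 and tubulin, with HRP secondary and ECL detection. Bax/Bcl-2 ratio was derived from the blots.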

[8] = test system: KB; test: Antiproliferative activity against human KB cells at 10 uM after 48 hrs by MTT assay; type: functional, cell-based
[9] = test system: KB; test: Induction of apoptosis in human KB cells assessed as increase in caspase 3/7 activity at 20 uM after 48 hrs; type: functional, cell-based
In short: (§3)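 KB cells were cultured 48 h with 10 or 20 µM, then caspase-3/7 activity was measured with a Caspase-Glo 3/7 kit per the kit protocol and compared with control cells.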

[10] = test system: KB; test: Induction of apoptosis in human KB cells assessed as decrease in procaspase-9 expression at 20 uM after 48 hrs by Western blotting; type: functional, cell-based; in short: as §2
[11] = test system: KB; test: Induction of apoptosis in human KB cells assessed as increase in Bax/Bcl-2 ratio at 20 uM after 48 hrs by Western blotting; type: functional, cell-based; in short: as §2
[12] = test system: KB; test: Induction of apoptosis in human KB cells assessed as increase in caspase 3/7 activity at 10 uM after 48 hrs; type: functional, cell-based; in short: as §3
[13] = test system: KB; test: Induction of apoptosis in human KB cells assessed as DNA fragmentation at 20 uM after 48 hrs by agarose gel electrophoresis; type: functional, cell-based
In short: (§4)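 KB cells were treated 48 h with 10 or 20 µM, then lysed in EDTA/Tris pH 8.0/SDS/proteinase K buffer at 37 °C for 12 h, followed by RNase 1 h at 37 °C. DNA was phenol/chloroform extracted and ethanol precipitated, then run on 1.5% agarose gel with ethidium bromide and photographed for laddering.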

[14] = test system: KB; test: Induction of apoptosis in human KB cells assessed as DNA fragmentation at 10 uM after 48 hrs by agarose gel electrophoresis; type: functional, cell-based; in short: as §4
[15] = test system: KB; test: Antiproliferative activity against human KB cells at 20 uM after 48 hrs by light microscopy
[16] = test system: KB; test: Induction of apoptosis in human KB cells assessed as decrease in BCL-2 expression at 20 uM after 48 hrs by Western blotting; type: functional, cell-based; in short: as §2
[17] = test system: KB; test: Induction of apoptosis in human KB cells assessed as increase in JNK expression at 20 uM after 48 hrs by Western blotting; type: functional, cell-based; in short: as §2

SMILES | IC50 [1] | IC50 [2] | IC50 [3] | IC50 [4] | IC50 [5] | IC50 [6] | Activity [7] | Activity [8] | Activity [9] | Activity [10] | Activity [11] | Activity [12] | Activity [13] | Activity [14] | Activity [15] | Activity [16] | Activity [17]
Cn1cc(C2=C(c3nn(CCCn4ccnc4)c4ncccc34)C(=O)N(c3ccccc3)C2=O)c2ccccc21 | 34.8 µM | 1.44 µM | > 10 µM | 1.56 µM | 5.51 µM | 6.8 µM | – | – | – | – | – | – | – | – | – | – | –
Cn1cc(C2=C(c3nn(CCCCn4ccnc4)c4ncccc34)C(=O)NC2=O)c2ccccc21 | 29.2 µM | 23.5 µM | 0.86 µM | 2.38 µM | 31.8 µM | > 100 µM | – | – | – | – | – | – | – | – | – | – | –
CN(C)CCCn1nc(C2=C(c3cn(C)c4ccccc34)C(=O)N(c3ccccc3)C2=O)c2cccnc21 | 31.2 µM | 5.84 µM | > 10 µM | 13 µM | 1.7 µM | 14.1 µM | – | – | – | – | – | – | – | – | – | – | –
Cn1cc(C2=C(c3n[nH]c4ncccc34)C(=O)N(c3cccc4ccccc34)C2=O)c2ccccc21 | > 100 µM | > 100 µM | > 10 µM | > 100 µM | > 100 µM | > 100 µM | – | – | – | – | – | – | – | – | – | – | –
Cn1cc(C2=C(c3nn(CCCn4cccc4)c4ncccc34)C(=O)NC2=O)c2ccccc21 | > 100 µM | > 100 µM | 1.1 µM | > 100 µM | 21.6 µM | > 100 µM | – | – | – | – | – | – | – | – | – | – | –
Cn1cc(C2=C(c3nn(CCCN4CCCCC4)c4ncccc34)C(=O)N(c3ccccn3)C2=O)c2ccccc21 | > 100 µM | 7.3 µM | > 10 µM | > 100 µM | > 100 µM | > 100 µM | – | – | – | – | – | – | – | – | – | – | –
Cn1cc(C2=C(c3nn(CCCn4ccnc4)c4ncccc34)C(=O)NC2=O)c2ccccc21 | > 100 µM | > 100 µM | 0.9 µM | > 100 µM | 13.8 µM | > 100 µM | – | – | – | – | – | – | – | – | – | – | –
Cn1cc(C2=C(c3n[nH]c4ncccc34)C(=O)NC2=O)c2ccccc21 | > 100 µM | 46.1 µM | > 10 µM | > 100 µM | > 100 µM | 62 µM | – | – | – | – | – | – | – | – | – | – | –
Cn1cc(C2=C(c3nn(CCCN4CCCCC4)c4ncccc34)C(=O)NC2=O)c2ccccc21 | 7.67 µM | 42.3 µM | 0.65 µM | > 100 µM | 5.96 µM | 98 µM | – | – | – | – | – | – | – | – | – | – | –
Cn1cc(C2=C(c3nn(CCCN4CCOCC4)c4ncccc34)C(=O)NC2=O)c2ccccc21 | > 100 µM | > 100 µM | 5.95 µM | > 100 µM | > 100 µM | > 100 µM | – | – | – | – | – | – | – | – | – | – | –
CN1CCN(CCCn2nc(C3=C(c4cn(C)c5ccccc45)C(=O)NC3=O)c3cccnc32)CC1 | > 100 µM | > 100 µM | 1.86 µM | > 100 µM | 46.7 µM | > 100 µM | – | – | – | – | – | – | – | – | – | – | –
Cn1cc(C2=C(c3nn(CCCn4cccc4)c4ncccc34)C(=O)N(c3ccccc3)C2=O)c2ccccc21 | > 100 µM | > 100 µM | > 10 µM | > 100 µM | 36.6 µM | > 100 µM | – | – | – | – | – | – | – | – | – | – | –
Cn1cc(C2=C(c3nn(CCCN4CCCCC4)c4ncccc34)C(=O)N(c3ccccc3)C2=O)c2ccccc21 | 3.05 µM | 12.3 µM | > 10 µM | 20.6 µM | 3.79 µM | 5.6 µM | Active | Active | Active | Active | Active | Active | Active | Active | Active | Active | Active
Cn1cc(C2=C(c3nn(CCCN4CCCCC4)c4ncccc34)C(=O)N(c3cccc4ccccc34)C2=O)c2ccccc21 | 0.22 µM | 1.83 µM | > 10 µM | 2.82 µM | 3.18 µM | 13.4 µM | – | – | – | – | – | – | – | – | – | – | –
Cn1cc(C2=C(c3nn(CCCO)c4ncccc34)C(=O)NC2=O)c2ccccc21 | > 100 µM | > 100 µM | 3.15 µM | > 100 µM | 85.8 µM | > 100 µM | – | – | – | – | – | – | – | – | – | – | –
O=C1NC(=O)C(c2c[nH]c3ccccc23)=C1c1c[nH]c2ccccc12 [RO-316233] | > 100 µM | 83.5 µM | 0.35 µM | 56.6 µM | 17.5 µM | 53.8 µM | – | – | – | – | – | – | – | – | – | – | –
Cn1cc(C2=C(c3nn(CCCn4cncn4)c4ncccc34)C(=O)N(c3ccccc3)C2=O)c2ccccc21 | > 100 µM | > 100 µM | > 10 µM | > 100 µM | > 100 µM | > 100 µM | – | – | – | – | – | – | – | – | – | – | –
COc1ccc(N2C(=O)C(c3cn(C)c4ccccc34)=C(c3nn(CCCN4CCCCC4)c4ncccc34)C2=O)cc1 | 1.74 µM | 3.34 µM | > 10 µM | 30.3 µM | > 100 µM | 44 µM | – | – | – | – | – | – | – | – | – | – | –
Cn1cc(C2=C(c3n[nH]c4ncccc34)C(=O)N(c3ccccc3)C2=O)c2ccccc21 | > 100 µM | > 100 µM | > 10 µM | > 100 µM | 3.26 µM | > 100 µM | – | – | – | – | – | – | – | – | – | – | –
Cn1cc(C2=C(c3nn(CCCn4cncn4)c4ncccc34)C(=O)NC2=O)c2ccccc21 | > 100 µM | > 100 µM | 2.2 µM | > 100 µM | > 100 µM | > 100 µM | – | – | – | – | – | – | – | – | – | – | –
Cn1cc(C2=C(c3nn(CCCCn4ccnc4)c4ncccc34)C(=O)N(c3ccccc3)C2=O)c2ccccc21 | 1.76 µM | 7.54 µM | > 10 µM | 21.7 µM | 5.03 µM | 47.3 µM | – | – | – | – | – | – | – | – | – | – | –
CN(C)CCCn1nc(C2=C(c3cn(C)c4ccccc34)C(=O)NC2=O)c2cccnc21 | > 100 µM | > 100 µM | 0.72 µM | > 100 µM | 50.4 µM | > 100 µM | – | – | – | – | – | – | – | – | – | – | –
Cn1cc(C2=C(c3nn(CCCN4CCCCC4)c4ncccc34)C(=O)N(c3ccc(Cl)cc3)C2=O)c2ccccc21 | > 100 µM | > 100 µM | > 10 µM | 28.7 µM | 1.8 µM | > 100 µM | – | – | – | – | – | – | – | – | – | – | –
Cn1cc(C2=C(c3nn(CCn4ccnc4)c4ncccc34)C(=O)NC2=O)c2ccccc21 | > 100 µM | > 100 µM | 9.1 µM | > 100 µM | > 100 µM | > 100 µM | – | – | – | – | – | – | – | – | – | – | –
Cn1cc(C2=C(c3nn(CCn4ccnc4)c4ncccc34)C(=O)N(c3ccccc3)C2=O)c2ccccc21 | > 100 µM | 8.77 µM | > 10 µM | 43.1 µM | 26.4 µM | > 100 µM | – | – | – | – | – | – | – | – | – | – | –
